# Data: ChEMBL document CHEMBL1152716, “Stereoselective synthesis of bioactive isosteviol derivatives as alpha-glucosidase inhibitors” (Bioorg Med Chem, 2009)
# Assay: Inhibition of yeast alpha glucosidase after 30 mins
# Set-up: species or system Saccharomyces cerevisiae
# Outline: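 Baker's yeast α-glucosidase (0.04 U/mL) preincubated 30 min with inhibitor in 0.067 M K2HPO4/KH2PO4 buffer, pH 6.8, at 37 °C; inhibitor and substrate dissolved in DMSO, final DMSO 10%. Reaction started with 0.5 mM substrate, run 5 min at 37 °C, quenched with 0.1 M Na2CO3 (pH 9.8). Absorbance at 405 nm read immediately as hydrolysis rate; triplicate.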
row,IC50,Structure (SMILES)
1,116 µM,CC(C)CCOC(=O)[C@]1(C)CCC[C@@]2(C)[C@@H]3CC[C@@]4(C)C[C@]3(CC[C@@H]21)[C@H](CO)[C@H]4O
2,> 200 µM,CCOC(=O)[C@]1(C)CCC[C@@]2(C)[C@@H]3CC[C@@]4(C)C[C@]3(CC[C@@H]21)CC4=O
3,> 200 µM,C[C@@]12CC[C@@H]3[C@@](CC[C@H]4[C@@]3(C)CCC[C@@]4(C)C(=O)O)(CC1=O)C2 [ISOSTEVIOL]
4,72.4 µM,CCOC(=O)[C@]1(C)CCC[C@@]2(C)[C@@H]3CC[C@@]4(C)C[C@]3(CC[C@@H]21)CC(=O)N4
5,143 µM,CCOC(=O)[C@]1(C)CCC[C@@]2(C)[C@@H]3CC[C@@]4(C)C[C@]3(CC[C@@H]21)[C@H](CO)C4=O
6,156 µM,C[C@@]12CC[C@@H]3[C@@](CC[C@H]4[C@@]3(C)CCC[C@@]4(C)C(=O)O)(C[C@H]1O)C2
7,102 µM,CC(C)COC(=O)[C@]1(C)CCC[C@@]2(C)[C@@H]3CC[C@@]4(C)C[C@]3(CC[C@@H]21)[C@H](CO)[C@H]4O
8,114 µM,CCN[C@H]1C[C@]23CC[C@H]4[C@@](C)(CCC[C@@]4(C)C(=O)OCC)[C@@H]2CC[C@@]1(C)C3
9,92.1 µM,C[C@@]12CC[C@@H]3[C@@](CC[C@H]4[C@@]3(C)CCC[C@@]4(C)C(=O)O)(C/C1=N/O)C2
10,143 µM,C=CCOC(=O)[C@]1(C)CCC[C@@]2(C)[C@@H]3CC[C@@]4(C)C[C@]3(CC[C@@H]21)[C@H](CO)[C@H]4O
11,88.9 µM,CCOC(=O)[C@]1(C)CCC[C@@]2(C)[C@@H]3CC[C@@]4(C)C[C@]3(CC[C@@H]21)C/C4=N\O
12,149 µM,C[C@]12CC[C@H]3[C@]4(C)CCC[C@@](C)(C(=O)O)[C@H]4CC[C@@]3(C1)[C@H](CO)[C@H]2O
13,> 200 µM,C=C1C(=O)[C@@]2(C)CC[C@@H]3[C@]1(CC[C@H]1[C@@]3(C)CCC[C@@]1(C)C(=O)OCC)C2
14,112 µM,CCOC(=O)[C@]1(C)CCC[C@@]2(C)[C@@H]3CC[C@@]4(C)C[C@]3(CC[C@@H]21)[C@H](COC(=O)c1ccccc1)[C@H]4O
15,> 200 µM,CCOC(=O)[C@]1(C)CCC[C@@]2(C)[C@@H]3CC[C@@]4(C)C[C@]3(CC[C@@H]21)[C@H](COC(C)=O)C4=O
16,132 µM,CCOC(=O)[C@]1(C)CCC[C@@]2(C)[C@@H]3CC[C@@]4(C)C[C@]3(CC[C@@H]21)C[C@H]4O
17,> 200 µM,C=CC(=O)O[C@@H]1C[C@]23CC[C@H]4[C@@](C)(CCC[C@@]4(C)C(=O)OCC)[C@@H]2CC[C@@]1(C)C3
18,97.2 µM,CC(C)OC(=O)[C@]1(C)CCC[C@@]2(C)[C@@H]3CC[C@@]4(C)C[C@]3(CC[C@@H]21)[C@H](CO)[C@H]4O
19,87.2 µM,CCCCOC(=O)[C@]1(C)CCC[C@@]2(C)[C@@H]3CC[C@@]4(C)C[C@]3(CC[C@@H]21)[C@H](CO)[C@H]4O
20,> 200 µM,C[C@]12CC[C@H]3[C@]4(C)CCC[C@@](C)(C(=O)OCc5ccccc5)[C@H]4CC[C@@]3(C1)[C@H](CO)[C@H]2O

# More lines, now with the values behind:
row,Structure (SMILES),IC50
1,CCCOC(=O)[C@]1(C)CCC[C@@]2(C)[C@@H]3CC[C@@]4(C)C[C@]3(CC[C@@H]21)[C@H](CO)[C@H]4O,85.4 µM
2,CCOC(=O)[C@]1(C)CCC[C@@]2(C)[C@@H]3CC[C@@]4(C)C[C@]3(CC[C@@H]21)c1c4[nH]c2ccccc12,68.2 µM
3,CCOC(=O)[C@]1(C)CCC[C@@]2(C)[C@@H]3CC[C@@]4(C)C[C@]3(CC[C@@H]21)[C@H](COC(C)=O)[C@H]4O,132 µM
4,C[C@]12CC[C@H]3[C@]4(C)CCC[C@@](C)(C(=O)OCCO)[C@H]4CC[C@@]3(C1)[C@H](CO)[C@H]2O,> 200 µM
5,C[C@@]12CC[C@@H]3[C@@](CC[C@H]4[C@@]3(C)CCC[C@@]4(C)C(=O)O)(CC(=O)O1)C2,139 µM
6,C[C@@]12CC[C@@H]3[C@@](CC[C@H]4[C@@]3(C)CCC[C@@]4(C)C(=O)O)(C[C@@H]1N)C2,> 200 µM
7,CCOC(=O)[C@]1(C)CCC[C@@]2(C)[C@@H]3CC[C@@]4(C)C[C@]3(CC[C@@H]21)[C@H](CO)[C@H]4O,86.2 µM
8,C[C@@]12CC[C@@H]3[C@@](CC[C@H]4[C@@]3(C)CCC[C@@]4(C)C(=O)O)(CC(=O)N1)C2 [ISOSTEVIOL LACTAM],81.6 µM
9,CCOC(=O)[C@]1(C)CCC[C@@]2(C)[C@@H]3CC[C@@]4(C)C[C@]3(CC[C@@H]21)[C@H](COC(=O)c1ccccc1)C4=O,> 200 µM
10,CCOC(=O)[C@]1(C)CCC[C@@]2(C)[C@@H]3CC[C@@]4(C)C[C@]3(CC[C@@H]21)C[C@@H]4N,91.2 µM
11,CCOC(=O)[C@]1(C)CCC[C@@]2(C)[C@@H]3CC[C@@]4(C)C[C@]3(CC[C@@H]21)CC(=O)O4,118 µM
12,C[C@]12CC[C@@H]3[C@](CC[C@H]4[C@@]3(C)CCC[C@@]4(C)C(=O)O)(C1)c1c2[nH]c2ccccc12,83.2 µM
13,CC(C)(C)OC(=O)[C@]1(C)CCC[C@@]2(C)[C@@H]3CC[C@@]4(C)C[C@]3(CC[C@@H]21)[C@H](CO)[C@H]4O,114 µM
14,COC(=O)[C@]1(C)CCC[C@@]2(C)[C@@H]3CC[C@@]4(C)C[C@]3(CC[C@@H]21)[C@H](CO)[C@H]4O,96.5 µM
